Measured values: ChEMBL document CHEMBL4270612, “Discovery of dual GyrB/ParE inhibitors active against Gram-negative bacteria” (Eur J Med Chem, 2018)
In brackets after ≈: the same amount, converted by molar mass.

Tests used:
[1] = test system: Pseudomonas aeruginosa; experiment: Antibacterial activity against Pseudomonas aeruginosa ARC4060 after 24 hrs by broth microdilution method; type: functional; settings: ARC4060, 24 h
In short: (§1)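 Broth microdilution per CLSI. Bacterial suspension adjusted to 1×10^6 CFU/mL in cation-adjusted Mueller–Hinton broth and mixed 1:1 with 2-fold serial compound dilutions. Final DMSO 2.5% v/v. Plates incubated at 35 °C with shaking at 140 rpm for 24 h.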

[2] = test system: Pseudomonas aeruginosa; experiment: Antibacterial activity against Pseudomonas aeruginosa ARC4063 after 24 hrs by broth microdilution method; type: functional; settings: ARC4063, 24 h
In short: (§2)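 Broth microdilution per CLSI. Bacterial suspension adjusted to 1×10^6 CFU/mL in cation-adjusted Mueller–Hinton broth and mixed 1:1 with 2-fold serial compound dilutions. Plates incubated at 35 °C with shaking at 140 rpm for 24 h.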

[3] = test system: Enterobacter cloacae; experiment: Antibacterial activity against Enterobacter cloacae ARC3528 after 24 hrs by broth microdilution method; type: functional; settings: ARC3528, 24 h; in short: as §1
[4] = test system: Acinetobacter baumannii; experiment: (§3) Antibacterial activity against Acinetobacter baumannii ARC3495 after 24 hrs by broth microdilution method; type: functional; settings: ARC3495, 24 h; in short: as §1
[5] = test system: Staphylococcus aureus; experiment: Antibacterial activity against methicillin-resistant Staphylococcus aureus USA100 after 24 hrs by broth microdilution method; type: functional; settings: USA100, 24 h
In short: (§4)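 Broth microdilution per CLSI. Bacterial suspensions adjusted to 1×10^6 CFU/mL in cation-adjusted Mueller–Hinton broth, mixed 1:1 with 2-fold serial compound dilutions (final DMSO 2.5% v/v). Incubation 35 °C, 140 rpm, 24 h.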

[6] = test system: Acinetobacter baumannii; experiment: as §3; type: functional; settings: ARC3495, 24 h; in short: as §1; remark: listed apart in the source
[7] = test system: Enterococcus faecalis; experiment: Antibacterial activity against Enterococcus faecalis ATCC 29212 after 24 hrs by broth microdilution method; type: functional; settings: ATCC 29212, 24 h; in short: as §1
[8] = molecular target: DNA gyrase subunit B (Escherichia coli, UniProt P0AES6); experiment: Inhibition of Escherichia coli GyrB (1 to 220 residues) expressed in Escherichia coli BL21(DE3)
[9] = test system: Klebsiella pneumoniae; experiment: Antibacterial activity against Klebsiella pneumoniae ARC1865 after 24 hrs by broth microdilution method; type: functional; settings: ARC1865, 24 h; in short: as §1
[10] = test system: Acinetobacter baumannii; experiment: Antibacterial activity against Acinetobacter baumannii ARC3484 after 24 hrs by broth microdilution method; type: functional; settings: ARC3484, 24 h; in short: as §2
[11] = test system: Pseudomonas aeruginosa; experiment: Antibacterial activity against Pseudomonas aeruginosa ARC3729 after 24 hrs by broth microdilution method; type: functional; settings: ARC3729, 24 h; in short: as §1
[12] = test system: Streptococcus pneumoniae; experiment: Antibacterial activity against Streptococcus pneumoniae ATCC 49619 after 24 hrs by broth microdilution method; type: functional; settings: ATCC 49619, 24 h; in short: as §1
[13] = test system: Pseudomonas aeruginosa; experiment: Antibacterial activity against Pseudomonas aeruginosa PAO1 after 24 hrs by broth microdilution method; type: functional; settings: PAO1, 24 h; in short: as §1
[14] = test system: Pseudomonas aeruginosa; experiment: Antibacterial activity against Pseudomonas aeruginosa ARC3506 after 24 hrs by broth microdilution method; type: functional; settings: ARC3506, 24 h; in short: as §1
[15] = test system: Pseudomonas aeruginosa; experiment: Antibacterial activity against Pseudomonas aeruginosa ARC3916 after 24 hrs by broth microdilution method; type: functional; settings: ARC3916, 24 h; in short: as §1
[16] = test system: Pseudomonas aeruginosa; experiment: Antibacterial activity against Pseudomonas aeruginosa ARC3727 after 24 hrs by broth microdilution method; type: functional; settings: ARC3727, 24 h; in short: as §2
[17] = test system: Pseudomonas aeruginosa; experiment: Antibacterial activity against Pseudomonas aeruginosa ARC3756 after 24 hrs by broth microdilution method; type: functional; settings: ARC3756, 24 h; in short: as §2
[18] = test system: Acinetobacter baumannii; experiment: Antibacterial activity against Acinetobacter baumannii ARC2781 after 24 hrs by broth microdilution method; type: functional; settings: ARC2781, 24 h; in short: as §2
[19] = test system: Acinetobacter baumannii; experiment: Antibacterial activity against Acinetobacter baumannii ARC3485 after 24 hrs by broth microdilution method; type: functional; settings: ARC3485, 24 h; in short: as §1
[20] = test system: Acinetobacter baumannii; experiment: Antibacterial activity against Acinetobacter baumannii ARC2779 after 24 hrs by broth microdilution method; type: functional; settings: ARC2779, 24 h; in short: as §1
[21] = test system: Pseudomonas aeruginosa; experiment: Antibacterial activity against Pseudomonas aeruginosa ARC3504 after 24 hrs by broth microdilution method; type: functional; settings: ARC3504, 24 h; in short: as §1
[22] = test system: Pseudomonas aeruginosa; experiment: Antibacterial activity against Pseudomonas aeruginosa ARC3607 after 24 hrs by broth microdilution method; type: functional; settings: ARC3607, 24 h; in short: as §1
[23] = test system: Acinetobacter baumannii; experiment: Antibacterial activity against Acinetobacter baumannii ARC2780 after 24 hrs by broth microdilution method; type: functional; settings: ARC2780, 24 h; in short: as §2
[24] = test system: Acinetobacter baumannii; experiment: Antibacterial activity against Acinetobacter baumannii ARC2675 after 24 hrs by broth microdilution method; type: functional; settings: ARC2675, 24 h; in short: as §2
[25] = test system: Acinetobacter baumannii; experiment: Antibacterial activity against Acinetobacter baumannii ARC3658 after 24 hrs by broth microdilution method; type: functional; settings: ARC3658, 24 h; in short: as §1
[26] = test system: Acinetobacter baumannii; experiment: Antibacterial activity against Acinetobacter baumannii ARC3515 after 24 hrs by broth microdilution method; type: functional; settings: ARC3515, 24 h; in short: as §1
[27] = test system: Pseudomonas aeruginosa; experiment: Antibacterial activity against Pseudomonas aeruginosa ARC3502 after 24 hrs by broth microdilution method; type: functional; settings: ARC3502, 24 h; in short: as §2
[28] = test system: Candida albicans; experiment: Antifungal activity against Candida albicans ATCC 90028 after 24 hrs by broth microdilution method; type: functional; settings: ATCC 90028, 24 h
[29] = test system: Acinetobacter baumannii; experiment: Antibacterial activity against Acinetobacter baumannii ARC2728 after 24 hrs by broth microdilution method; type: functional; settings: ARC2728, 24 h; in short: as §1
[30] = Thermodynamic solubility of the compound at pH 7.4; type: physicochemical; settings: buffer, read-out: Therm_solubility
[31] = test system: Acinetobacter baumannii; experiment: Antibacterial activity against Acinetobacter baumannii ARC2674 after 24 hrs by broth microdilution method; type: functional; settings: ARC2674, 24 h; in short: as §1
[32] = test system: Staphylococcus aureus; experiment: Antibacterial activity against Staphylococcus aureus ATCC 29213 after 24 hrs in presence of 2% human albumin by broth microdilution method; type: functional; settings: ATCC 29213, 24 h
[33] = test system: Acinetobacter baumannii; experiment: Antibacterial activity against Acinetobacter baumannii ARC3493 after 24 hrs by broth microdilution method; type: functional; settings: ARC3493, 24 h; in short: as §1
[34] = test system: Acinetobacter baumannii; experiment: Antibacterial activity against Acinetobacter baumannii ARC3882 after 24 hrs by broth microdilution method; type: functional; settings: ARC3882, 24 h; in short: as §1
[35] = test system: Pseudomonas aeruginosa; experiment: Antibacterial activity against Pseudomonas aeruginosa ARC003 after 24 hrs by broth microdilution method; type: functional; settings: ARC003, 24 h; in short: as §1
[36] = test system: Staphylococcus aureus; experiment: Antibacterial activity against methicillin-resistant Staphylococcus aureus FQ-R after 24 hrs by broth microdilution method; type: functional; in short: as §4
[37] = test system: Pseudomonas aeruginosa; experiment: Antibacterial activity against Pseudomonas aeruginosa ARC3511 after 24 hrs by broth microdilution method; type: functional; settings: ARC3511, 24 h; in short: as §2
[38] = test system: Acinetobacter baumannii; experiment: Antibacterial activity against Acinetobacter baumannii ARC3513 after 24 hrs by broth microdilution method; type: functional; settings: ARC3513, 24 h; in short: as §1
[39] = test system: Pseudomonas aeruginosa; experiment: Antibacterial activity against Pseudomonas aeruginosa ARC3509 after 24 hrs by broth microdilution method; type: functional; settings: ARC3509, 24 h; in short: as §1
[40] = test system: Staphylococcus aureus; experiment: Antibacterial activity against Staphylococcus aureus ATCC 29213 after 24 hrs by broth microdilution method; type: functional; settings: ATCC 29213, 24 h; in short: as §1
[41] = test system: Streptococcus pyogenes; experiment: Antibacterial activity against Streptococcus pyogenes ARC838 after 24 hrs by broth microdilution method; type: functional; settings: ARC838, 24 h; in short: as §2
[42] = test system: Escherichia coli; experiment: Antibacterial activity against tolC deficient Escherichia coli after 24 hrs by broth microdilution method; type: functional
In short: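 Broth microdilution per CLSI guidelines. Inoculum adjusted to 1×10^6 CFU/mL in cation-adjusted Mueller–Hinton broth, added 1:1 to 2-fold serial compound dilutions; final DMSO 2.5% v/v. Plates incubated 35 °C, 140 rpm, 24 h.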

[43] = test system: Pseudomonas aeruginosa; experiment: Antibacterial activity against Pseudomonas aeruginosa ARC4068 after 24 hrs by broth microdilution method; type: functional; settings: ARC4068, 24 h; in short: as §2

CCNC(=O)Nc1cc(-c2nc(C(F)(F)F)cs2)c(-c2cc(-c3n[nH]c(=O)o3)cnc2N2C3CCC2CN(C)C3)cn1
MIC [1]: 8 µg/mL (≈ 13.3 µM)
MIC [2]: 8 µg/mL (≈ 13.3 µM)
MIC [3]: 32 µg/mL (≈ 53.2 µM)
MIC [4]: 0.5 µg/mL (≈ 0.831 µM)
MIC [5]: < 0.06 µg/mL
MIC [6]: 0.5 µg/mL (≈ 0.831 µM)
MIC [7]: < 0.06 µg/mL
IC50 [8]: 6 nM
MIC [9]: 32 µg/mL (≈ 53.2 µM)
MIC [10]: 2 µg/mL (≈ 3.32 µM)
MIC [11]: 4 µg/mL (≈ 6.65 µM)
MIC [12]: < 0.06 µg/mL
MIC [13]: 2.4 µg/mL (≈ 3.99 µM)
MIC [14]: 4 µg/mL (≈ 6.65 µM)
MIC [15]: 4 µg/mL (≈ 6.65 µM)
MIC [16]: 4 µg/mL (≈ 6.65 µM)
MIC [17]: 8 µg/mL (≈ 13.3 µM)
MIC [18]: 0.25 µg/mL (≈ 0.416 µM)
MIC [19]: 2 µg/mL (≈ 3.32 µM)
MIC [20]: 1 µg/mL (≈ 1.66 µM)
MIC [21]: 8 µg/mL (≈ 13.3 µM)
MIC [22]: 16 µg/mL (≈ 26.6 µM)
MIC [23]: 0.5 µg/mL (≈ 0.831 µM)
MIC [24]: 4 µg/mL (≈ 6.65 µM)
MIC [25]: 1 µg/mL (≈ 1.66 µM)
MIC [26]: 1 µg/mL (≈ 1.66 µM)
MIC [27]: 8 µg/mL (≈ 13.3 µM)
MIC [28]: > 64 µg/mL
MIC [29]: 1 µg/mL (≈ 1.66 µM)
solubility thermodynamic [30]: 1490 µM (≈ 896 µg/mL)
MIC [31]: 4 µg/mL (≈ 6.65 µM)
MIC [32]: < 0.06 µg/mL
MIC [33]: 1 µg/mL (≈ 1.66 µM)
MIC [34]: 1 µg/mL (≈ 1.66 µM)
MIC [35]: 2 µg/mL (≈ 3.32 µM)
MIC [36]: < 0.06 µg/mL
MIC [37]: 2 µg/mL (≈ 3.32 µM)
MIC [38]: 4 µg/mL (≈ 6.65 µM)
MIC [39]: 8 µg/mL (≈ 13.3 µM)
MIC [40]: < 0.06 µg/mL
MIC [41]: < 0.06 µg/mL
MIC [42]: 0.12 µg/mL (≈ 0.199 µM)
MIC [43]: 8 µg/mL (≈ 13.3 µM)
